Here are results for ten compounds from ChEMBL document CHEMBL1142068, “Reduced susceptibility to polyenes associated with a missense mutation in the ERG6 gene in a clinical isolate of Candida glabrata with pseudohyphal growth” (2007).

≈ marks a conversion by molar mass, not a printed value. Calls of active or inactive are those of the source. No cut-off for these calls is given here.

Test [1] deals with Nakaseomyces glabratus. The test is described as follows: Susceptibility of polyene-resistant Candida glabrata 21229 isolate at 10 ug by disk diffusion method. It is filed as functional. The note with it: read-out: IZ. The method in brief: (§1)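 Disk diffusion on Casitone agar (pH 7.2, chloramphenicol 0.5 g/liter) with drug tablets. Tablet drug contents: voriconazole 1 μg, itraconazole 8 μg, amphotericin B/miconazole/clotrimazole 10 μg, fluconazole/ketoconazole 15 μg, nystatin 50 μg. Read-out is growth inhibition zone diameter (mm), mean of triplicates. Isolates were compared by Wilcoxon-Mann-Whitney test, unilateral α = 0.05.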

For test [2], the system named is Nakaseomyces glabratus. Kind of test: Susceptibility of Candida glabrata 21231 isolate at 10 ug by disk diffusion method. It is filed as functional. The note with it: read-out: IZ. The method, boiled down: (§2)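 Disk diffusion was run on Casitone agar (pH 7.2) with Neosensitab tablets. Tablets held 10 μg for amphotericin B, econazole, miconazole and clotrimazole, and 8 μg for itraconazole. Read-out is the inhibition-zone diameter in mm, as the mean of triplicates. Isolates were compared by Wilcoxon-Mann-Whitney test, unilateral α = 0.05.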

Test [3] deals with Nakaseomyces glabratus. Kind of test: Susceptibility of polyene-resistant Candida glabrata 21229 isolate at 1 ug by disk diffusion method. It is filed as functional. The method in brief: as §1
For test [4], the system named is Nakaseomyces glabratus. Kind of test: Antimicrobial activity against Candida glabrata 21231 isolate by E-test. The format is functional.
Test [5] deals with Nakaseomyces glabratus. Kind of test: Antimicrobial activity against polyene-resistant Candida glabrata 21229 isolate by E-test. The format is functional.
In test [6] the test system is Nakaseomyces glabratus. Kind of test: Susceptibility of polyene-resistant Candida glabrata 21229 isolate at 15 ug by disk diffusion method. To be noted: read-out: IZ. The format is functional. The method, boiled down:
as §1

The subject of test [7] is Nakaseomyces glabratus. Kind of test: Susceptibility of Candida glabrata 21231 isolate at 15 ug by disk diffusion method. The format is functional. The note with it: read-out: IZ. The method in brief:
as §1

For test [8], the system named is Nakaseomyces glabratus. Kind of test: Susceptibility of Candida glabrata 21229F34 isolate with URA3 by disk diffusion method. The format is functional.
The test system of test [9] is Nakaseomyces glabratus. Kind of test: Susceptibility of Candida glabrata 21229C218 isolate expressing ERG6 gene by disk diffusion method. The format is functional. The method in brief: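 Complemented ura3 derivative carrying a plasmid-borne ERG6 copy was selected on selective medium. Amphotericin B susceptibility was tested by disk diffusion on Casitone agar (pH 7.2) with Neosensitab tablets. Read-out is the growth-inhibition zone diameter in mm.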

In test [10] the test system is Nakaseomyces glabratus. Kind of test: Susceptibility of polyene-resistant Candida glabrata 21229 isolate by disk diffusion method. It is filed as functional. The method, boiled down: as §1
In test [11] the test system is Nakaseomyces glabratus. Kind of test: Susceptibility of polyene-resistant Candida glabrata 21229 isolate at 50 ug by disk diffusion method. The format is functional, organism-based. The method in brief: as §1
For test [12], the system named is Nakaseomyces glabratus. The test is described as follows: Susceptibility of Candida glabrata 21231 isolate at 50 ug by disk diffusion method. It is filed as functional, organism-based. The method, boiled down: as §1
Test [13] concerns Nakaseomyces glabratus. Kind of test: Growth inhibition of Candida glabrata 21231 isolate in YEPD agar plates at 4 mg/ml. It is filed as functional, organism-based. The method, boiled down:
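Dye susceptibility on YEPD agar plates with dye at increasing levels from 0.1 to 4 mg/ml. Inocula ranged from 2 × 10^6 to 2 × 10^2 cells. The read-out is the minimum dye concentration that inhibited growth of the same quantity of cells.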

Test [14] concerns Nakaseomyces glabratus. Kind of test: Growth inhibition of polyene-resistant Candida glabrata 21229 isolate in YEPD agar plates at 4 mg/ml. The format is functional, organism-based.
Test [15] has as its system Nakaseomyces glabratus. The test is described as follows: Susceptibility of polyene-resistant Candida glabrata 21229 isolate at 8 ug by disk diffusion method. The format is functional. To be noted: read-out: IZ. The method, boiled down: as §1
Test [16] has as its system Nakaseomyces glabratus. Kind of test: Susceptibility of Candida glabrata 21231 isolate at 8 ug by disk diffusion method. To be noted: read-out: IZ. It is filed as functional. The method, boiled down:
as §2

As for `Clc1ccc(COC(Cn2ccnc2)c2ccc(Cl)cc2Cl)c(Cl)c1` (stereo not drawn) [MICONAZOLE], the zone of inhibition at 10 µg/disc is 30 mm with Nakaseomyces glabratus [1] and 18 mm in the test on Nakaseomyces glabratus [2].

Consider `C[C@@H](c1ncncc1F)[C@](O)(Cn1cncn1)c1ccc(F)cc1F` [VORICONAZOLE], for which the zone of inhibition at 1 µg/disc in the test with Nakaseomyces glabratus [3] (Nakaseomyces glabratus, 21229, read-out: IZ) came out at 43 mm; in the test on Nakaseomyces glabratus [3] (read-out: IZ) it was 43 mm. The values for the minimum inhibitory concentration (MIC) against Nakaseomyces glabratus [4] and against Nakaseomyces glabratus [5] were 0.125 µg/mL (≈ 0.358 µM) and 0.047 µg/mL (≈ 0.135 µM), respectively.

For the compound `CC(=O)N1CCN(c2ccc(OCC3COC(Cn4ccnc4)(c4ccc(Cl)cc4Cl)O3)cc2)CC1` (stereo not drawn) [KETOCONAZOLE], the zone of inhibition at 15 µg/disc in the test on Nakaseomyces glabratus [6] came out at 50 mm; with Nakaseomyces glabratus [7], 24 mm. Moreover, the minimal inhibitory concentration (MIC) against Nakaseomyces glabratus [4] was 0.136 µg/mL (≈ 0.256 µM); in the test on Nakaseomyces glabratus [5] it was 0.034 µg/mL (≈ 0.064 µM).

For the compound `OC(Cn1cncn1)(Cn1cncn1)c1ccc(F)cc1F` [FLUCONAZOLE], the zone of inhibition at 15 µg/disc in the test with Nakaseomyces glabratus [6] worked out at 50 mm; in the test with Nakaseomyces glabratus [7], 20 mm. In addition, the MIC with Nakaseomyces glabratus [4] amounted to 3.7 µg/mL (≈ 12.1 µM); against Nakaseomyces glabratus [5] it was 1 µg/mL (≈ 3.27 µM).

Consider `C[C@@H]1[C@H](O)[C@@H](C)/C=C/C=C/C=C/C=C/C=C/C=C/C=C/[C@H](O[C@@H]2O[C@H](C)[C@@H](O)[C@H](N)[C@@H]2O)C[C@@H]2O[C@](O)(C[C@@H](O)C[C@@H](O)[C@H](O)CC[C@@H](O)C[C@@H](O)CC(=O)O[C@H]1C)C[C@H](O)[C@H]2C(=O)O` [AMPHOTERICIN B], for which the zone of inhibition at 10 µg/disc with Nakaseomyces glabratus [1] stood at 13 mm; in the test on Nakaseomyces glabratus [2], 34 mm. Moreover, the “inhibition zone (IZ)” value with Nakaseomyces glabratus [8] is reported as 16 mm; with Nakaseomyces glabratus [9] it was 30 mm; in the test on Nakaseomyces glabratus [10] it was 16 mm. The results for the MIC with Nakaseomyces glabratus [4] and in the test on Nakaseomyces glabratus [5] were 0.029 µg/mL (≈ 0.0314 µM) and 1.3 µg/mL (≈ 1.41 µM), respectively.

With `Clc1ccccc1C(c1ccccc1)(c1ccccc1)n1ccnc1` [CLOTRIMAZOLE], the zone of inhibition at 10 µg/disc in the test on Nakaseomyces glabratus [1] was 40 mm; with Nakaseomyces glabratus [2] it was 26 mm.

As for NYSTATIN, the results for the inhibition zone (IZ) with Nakaseomyces glabratus [11] and with Nakaseomyces glabratus [12] were 16 mm and 34 mm, respectively.

In the case of `Nc1c(/N=N/c2ccc(-c3ccc(/N=N/c4cc(S(=O)(=O)O)c5ccccc5c4N)cc3)cc2)cc(S(=O)(=O)O)c2ccccc12`, the outcome in the test on Nakaseomyces glabratus [13] and in the test on Nakaseomyces glabratus [14] was inactive.

With `CCC(C)n1ncn(-c2ccc(N3CCN(c4ccc(OCC5COC(Cn6cncn6)(c6ccc(Cl)cc6Cl)O5)cc4)CC3)cc2)c1=O` (stereo not drawn) [ITRACONAZOLE], the zone of inhibition at 8 µg/disc in the test on Nakaseomyces glabratus [15] was 30 mm; with Nakaseomyces glabratus [16], 16 mm. For the same compound, the MIC was determined as 18.7 µg/mL (≈ 26.5 µM) in the test on Nakaseomyces glabratus [4] and 1.8 µg/mL (≈ 2.55 µM) against Nakaseomyces glabratus [5].

With `CC[C@H](C)C[C@H](C)CCCCCCCCC(=O)N[C@H]1C[C@@H](O)[C@@H](NCCN)NC(=O)[C@@H]2[C@@H](O)CCN2C(=O)[C@H]([C@H](O)CCN)NC(=O)[C@H]([C@H](O)[C@@H](O)c2ccc(O)cc2)NC(=O)[C@@H]2C[C@@H](O)CN2C(=O)[C@H]([C@@H](C)O)NC1=O` [CASPOFUNGIN], the MIC with Nakaseomyces glabratus [4] came to 0.023 µg/mL (≈ 0.021 µM); against Nakaseomyces glabratus [5], 0.024 µg/mL (≈ 0.022 µM).
